Common to all, as to assay type: cell-based
Series [1] concerns Raji. The experiment in a line: Inhibition of 12-O-tetradecanoylphorbol-13-acetate induced EBV-early antigen activation in human Raji cells at 10 molar ratio relative to control. The conditions noted are these: human gammaherpesvirus 4. The essentials: (§1)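 Raji cells in RPMI-1640 treated 48 h at 37 °C with n-butyric acid (4 mmol), TPA (32 pmol = 20 ng/mL) and test agent at 10, 100, 500 or 1000 mol ratio/TPA (0.32–32 nmol). EA-positive cells in smears detected by indirect immunofluorescence; induction expressed relative to TPA positive control (100%), n = 3, ±S.D.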

The nature of series [2]: Cytotoxicity against human Raji cells assessed as cell viability at 100 molar ratio after 48 hrs. The settings on record: read-out: Activity. The method in brief:
(§2)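 Raji cells (EBV genome-carrying, Burkitt's lymphoma-derived) grown in RPMI-1640 and incubated 48 h at 37 °C with 4 mmol n-butyric acid, 32 pmol TPA (20 ng/mL) and test agent at 10–1000 mol ratio/TPA (0.32–32 nmol). Viability given as percentage of Raji cells; n = 3, ±S.D.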

For series [3], the system named is Raji. Kind of series: Inhibition of 12-O-tetradecanoylphorbol-13-acetate induced EBV-early antigen activation in human Raji cells at 1000 molar ratio relative to control. The conditions noted are these: human gammaherpesvirus 4. The essentials: as §1
Series [4] in a line: Cytotoxicity against human Raji cells assessed as cell viability at 10 molar ratio after 48 hrs. The settings on record: read-out: Activity. The essentials:
as §2

Series [5] has as its system Raji. Kind of series: Inhibition of 12-O-tetradecanoylphorbol-13-acetate induced EBV-early antigen activation in human Raji cells at 500 molar ratio relative to control. The conditions noted are these: human gammaherpesvirus 4. The method in brief:
as §1

Series [6] can be described thus: Cytotoxicity against human Raji cells assessed as cell viability at 500 molar ratio after 48 hrs. The conditions noted are these: read-out: Activity. The essentials: as §2
Series [7] is described as follows: Cytotoxicity against human Raji cells assessed as cell viability at 1000 molar ratio after 48 hrs. The conditions noted are these: read-out: Activity. The method in brief:
as §2

For series [8], the system named is Raji. The experiment in a line: Inhibition of 12-O-tetradecanoylphorbol-13-acetate induced EBV-early antigen activation in human Raji cells at 100 molar ratio relative to control. The settings on record: human gammaherpesvirus 4. The method in brief: as §1

For the molecule `C=C(CO)C(CC)C[C@@H](O)[C@@](C)(O)[C@H]1CC[C@@]2(O)C3=CC(=O)[C@@H]4C[C@@H](O)[C@@H](O)C[C@]4(C)[C@H]3CC[C@]12C` (stereo partly drawn), the EBV-EA activation relative to TPA control with Raji [1] was determined as 95.8%. The viability at 48 h, 100 molar ratio in series [2] was over 80%. The EBV-EA induction remaining (% of TPA control) in the series on Raji [3] was 4.6%; in the series with Raji [5], 49.1%; in the series with Raji [8] it was 72.6%. The viability at 48 h, 10 molar ratio in series [4] is over 80%. Besides, the viability at 48 h, 500 molar ratio in series [6] was over 80%. Moreover, in series [7], the viability at 48 h, 1000 molar ratio was determined as 70%.
Consider `C[C@@H]1C(=O)O[C@H](C)[C@H]1CC(=O)[C@](C)(O)[C@H]1CC[C@@]2(O)C3=CC(=O)[C@@H]4C[C@@H](O)[C@@H](O)C[C@]4(C)[C@H]3CC[C@]12C`, for which the EBV-EA activation relative to TPA control in the series on Raji [1] came to 100%. In addition, the viability at 48 h, 100 molar ratio in series [2] was over 80%. The EBV-EA induction remaining (% of TPA control) was determined as 20.9% with Raji [3], 61.9% in the series with Raji [5] and 84.5% with Raji [8]. Moreover, the viability at 48 h, 10 molar ratio in series [4] is over 80%. Besides, the viability at 48 h, 500 molar ratio in series [6] was over 80%. For the same molecule, the viability at 48 h, 1000 molar ratio in series [7] amounted to 60%.
Take `C/C=C(/C)C(=O)O[C@@H]1CC[C@]2(CO2)[C@]2(COC(C)=O)[C@@H](OC(C)=O)C[C@@H](C)[C@](C)(C[C@H](O)C3=CC(=O)OC3)[C@@H]12`: in the series with Raji [1], the EBV-EA activation relative to TPA control was found to be 100%. For the same molecule, in series [2], the viability at 48 h, 100 molar ratio was over 80%. The EBV-EA induction remaining (% of TPA control) was determined as 0% with Raji [3], 55.8% in the series with Raji [5] and 76.3% with Raji [8]. Moreover, in series [4], the viability at 48 h, 10 molar ratio is over 80%. In addition, the viability at 48 h, 500 molar ratio in series [6] is over 80%. Besides, the viability at 48 h, 1000 molar ratio in series [7] was determined as 50%.
`CC(C)(O)CC[C@@H](O)[C@](C)(O)[C@H]1CC[C@@]2(O)C3=CC(=O)[C@]4(O)C[C@@H](O)[C@@H](O)C[C@]4(C)[C@H]3CC[C@]12C` [POLYPODINE B]: the viability at 48 h, 100 molar ratio in series [2] is over 80%. Also, in series [4], the viability at 48 h, 10 molar ratio is over 80%. Further, in series [6], the viability at 48 h, 500 molar ratio is over 80%. The viability at 48 h, 1000 molar ratio in series [7] stood at 70%.
For the molecule `C=C(C)C(C[C@@H](O)[C@@](C)(O)[C@H]1CC[C@@]2(O)C3=CC(=O)[C@@H]4C[C@@H](O)[C@@H](O)C[C@]4(C)[C@H]3CC[C@]12C)C(C)O` (stereo partly drawn) [DECUMBESTERONE], the EBV-EA activation relative to TPA control in the series on Raji [1] amounted to 100%. For the same molecule, in series [2], the viability at 48 h, 100 molar ratio is over 80%. The EBV-EA induction remaining (% of TPA control) amounted to 0% in the series with Raji [3], 24.7% in the series with Raji [5] and 66% in the series on Raji [8]. Also, in series [4], the viability at 48 h, 10 molar ratio is over 80%. For the same molecule, in series [6], the viability at 48 h, 500 molar ratio was over 80%. Besides, the viability at 48 h, 1000 molar ratio in series [7] was found to be 70%.
With `CC1(C)C[C@H](O)C[C@@]2(C)OC(=O)C=C12` [LOLIOLIDE], the EBV-EA activation relative to TPA control with Raji [1] stood at 88%. Moreover, the viability at 48 h, 100 molar ratio in series [2] is over 80%. Besides, the EBV-EA induction remaining (% of TPA control) with Raji [3] is 5.1%; in the series with Raji [5] it was 26.8%; in the series on Raji [8], 59.6%. Further, the viability at 48 h, 10 molar ratio in series [4] was over 80%. Also, the viability at 48 h, 500 molar ratio in series [6] was over 80%. In series [7], the viability at 48 h, 1000 molar ratio came out at 60%.
In the case of `CC(C)(O)CC[C@@H](O)[C@@](C)(O)[C@H]1CC[C@@]2(O)C3=CC(=O)[C@]4(O)C[C@@H](O)[C@@H](O)C[C@]4(C)[C@H]3CC[C@]12C`, the EBV-EA activation relative to TPA control in the series on Raji [1] amounted to 100%. Also, the EBV-EA induction remaining (% of TPA control) was found to be 0% in the series on Raji [3], 23.4% in the series on Raji [5] and 65.9% in the series on Raji [8].

The record behind these values is ChEMBL document CHEMBL1144067, “Cancer chemopreventive agents (antitumor-promoters) from Ajuga decumbens” (J Nat Prod, 1999).
